These results are taken from ChEMBL document CHEMBL1145243, “Synthesis and bladder smooth muscle relaxing properties of substituted 3-amino-4-aryl-(and aralkyl-)cyclobut-3-ene-1,2-diones” (Bioorg Med Chem Lett, 2005).

For orientation: IC50 means the concentration that gives 50% inhibition.

Type in all cases: functional
The species entered for test [1] is Rattus norvegicus. The test is described as follows: In vitro inhibitory concentration required to relax KCl-induced contractions in rat bladder detrusor muscle strips.
For test [2], the species on record is Rattus norvegicus. The test is described as follows: Percent of reversal of rat bladder detrusor muscle relaxation (resulting from compound treatment) by addition of glyburide.
The species entered for test [3] is Rattus norvegicus. The test is described as follows: In vitro inhibitory concentration required to relax KCl-induced contractions in rat aortic rings. To be noted: Aorta. In outline:
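Rat aortic rings were contracted with KCl and then exposed to drug. The value is the drug concentration (μM) that relaxed the KCl-induced contraction by 50%, reported ± SE.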

Setting [4] is: Rattus norvegicus, read-out: IC50.

Take `CCC(C)(C)Nc1c(-c2ccc(OCCCc3ccccc3)cc2)c(=O)c1=O`: the IC50 result in the test filed under Rattus norvegicus [1] is listed as “Contracted”.

As for `CC(Nc1c(Cc2ccc(C#N)cc2)c(=O)c1=O)C(C)(C)C` (stereo not given), the Reversal in the test filed under Rattus norvegicus [2] was 0%. Besides, the IC50 in the test filed under Rattus norvegicus [1] (setting [4]) is greater than 30 µM.

With `CC(Nc1c(/C=C/c2ccc(Br)cc2)c(=O)c1=O)C(C)(C)C` (stereo not given), the Reversal in the test filed under Rattus norvegicus [2] stood at 25%. Moreover, the half-maximal inhibitory concentration (IC50) in the test listed under Rattus norvegicus [1] (setting [4]) was greater than 30 µM.

`CC(=O)C(c1ccc(C(F)(F)F)cc1)c1c(NC(C)C(C)(C)C)c(=O)c1=O` (stereo not given): the Reversal in the test filed under Rattus norvegicus [2] is on record as 0%. The IC50 in the test filed under Rattus norvegicus [1] (setting [4]) came to 16.2 µM.

`C[C@@H](Nc1c(Nc2ccc(C#N)cc2)c(=O)c1=O)C(C)(C)C`: in the test filed under Rattus norvegicus [2], the Reversal worked out at 110%. The IC50 in the test listed under Rattus norvegicus [1] (setting [4]) was 0.37 µM; in the test listed under Rattus norvegicus [3], 0.064 µM.

Regarding `CC(Nc1c(/C=C/c2ccc(C#N)cc2)c(=O)c1=O)C(C)(C)C` (stereo not given), the Reversal in the test filed under Rattus norvegicus [2] amounted to 0%. Further, the IC50 in the test listed under Rattus norvegicus [1] (setting [4]) amounted to 2.94 µM.

Take `COc1ccc(Cc2c(NC(C)C(C)(C)C)c(=O)c2=O)cc1` (stereo not given): the Reversal in the test filed under Rattus norvegicus [2] amounted to 0%. For the same molecule, in the test filed under Rattus norvegicus [1] (setting [4]), the IC50 is greater than 30 µM.

Consider `COc1ccc(-c2c(NCC(C)c3ccccc3)c(=O)c2=O)cc1` (stereo not given), for which the Reversal in the test listed under Rattus norvegicus [2] is listed as 0%. Besides, the half-maximal inhibitory concentration (IC50) in the test listed under Rattus norvegicus [1] (setting [4]) is greater than 30 µM.

On to `COc1ccc(-c2c(NC(C)c3ccccc3)c(=O)c2=O)cc1` (stereo not given), for which the Reversal in the test listed under Rattus norvegicus [2] is 0%. For the same molecule, in the test listed under Rattus norvegicus [1] (setting [4]), the IC50 is 27 µM.

As for `CCC(C)(C)/N=c1/c(-c2cccc(OC)c2)c(O)c1=O`, the figures for the IC50 entry in the test filed under Rattus norvegicus [1] and in the test filed under Rattus norvegicus [1] (setting [4]) were “Contracted” and greater than 30 µM, respectively.

With `COc1ccc(C(C(C)=O)c2c(NC(C)C(C)(C)C)c(=O)c2=O)cc1` (stereo not given), the Reversal in the test filed under Rattus norvegicus [2] worked out at 0%. In the test filed under Rattus norvegicus [1] (setting [4]), the IC50 is greater than 30 µM.

As for `CCC(C)(C)Nc1c(-c2cccnc2)c(=O)c1=O`, the Reversal in the test listed under Rattus norvegicus [2] was determined as 0%. The 50% inhibitory concentration (IC50) in the test listed under Rattus norvegicus [1] (setting [4]) is greater than 30 µM.

Consider `CCC(C)(C)/N=c1/c(-c2ccc(OC)cc2)c(O)c1=O`, for which, in the test filed under Rattus norvegicus [2], the Reversal is on record as 0%. The IC50 in the test listed under Rattus norvegicus [1] (setting [4]) is 2.5 µM; in the test filed under Rattus norvegicus [3], 37.6 µM.

With `COc1ccc(-c2c(N(C)C(C)C)c(=O)c2=O)cc1`, in the test listed under Rattus norvegicus [2], the Reversal came out at 0%. In addition, the results for the IC50 in the test listed under Rattus norvegicus [1] (setting [4]) and in the test filed under Rattus norvegicus [3] were 12 µM and 46.2 µM, respectively.

As for `COc1ccc(-c2c(NCCc3cccc(C(F)(F)F)c3)c(=O)c2=O)cc1`, in the test listed under Rattus norvegicus [2], the Reversal worked out at 0%. For the same molecule, in the test listed under Rattus norvegicus [1] (setting [4]), the IC50 is greater than 30 µM.

With `CCc1cc(C#N)ccc1Nc1c(N[C@H](C)C(C)(C)C)c(=O)c1=O`, the Reversal in the test filed under Rattus norvegicus [2] was 77%. Besides, the half-inhibitory concentration (IC50) in the test listed under Rattus norvegicus [1] (setting [4]) came out at 0.09 µM; in the test filed under Rattus norvegicus [3], 0.017 µM.
